Results collected from several papers.
Each line is one published result; the experiments were not run side by side.
TMEM97: Sigma intracellular receptor 2 (TMEM97, Homo sapiens, UniProt Q5BJF2)
PTGS2: Prostaglandin G/H synthase 2 (PTGS2, Homo sapiens, UniProt P35354)
CHRM3: Muscarinic acetylcholine receptor M3 (CHRM3, Homo sapiens, UniProt P20309)

CN[C@@H](C)[C@@H](O)c1ccccc1
Ki (TMEM97; ligand displacement; radioligand): > 10 µM

CN1C(=O)C(=Cc2cn(-c3nc(N4CCCC4)nc(N4CCOCC4)n3)c3ccccc23)C(=O)N(C)C1=O
IC50 (PTGS2; enzyme activity; inhibitor): 6 µM

Clc1cccc(N2CCNCC2)c1Cl
Ki (CHRM3; ligand displacement; radioligand; cell membranes): 25.1 µM

O=c1[nH]c2ccccc2n1CCCN1CCC(n2c(=O)[nH]c3cc(Cl)ccc32)CC1
Ki (Alpha-1D adrenergic receptor (ADRA1D, Homo sapiens, UniProt P25100); cell-free assay): 0.71 µM

CN1C(=O)C(=Cc2cn(-c3nc(Cl)nc(N4CCOCC4)n3)c3ccccc23)C(=O)N(C)C1=O
IC50 (PTGS2; enzyme activity; inhibitor): 0.1 µM

CCCCCCCCCCCCNCCCc1ccc([N+](=O)[O-])cc1
Ki (CHRM3; ligand displacement; radioligand): 3.3 µM

CN1CC[C@@]23CCCC[C@@H]2[C@@H]1Cc1ccc(O)cc13
Ki (TMEM97; ligand displacement; radioligand): 2.94 µM

C[C@@H]1NC(=O)[C@H](CC(N)=O)NC(=O)[C@H](Cc2ccccc2)NC(=O)[C@@H]2Cc3ccccc3CN2C(=O)[C@H](CCCNC(=N)N)NC(=O)[C@@H]2CCCN2C(=O)[C@H]2CCCN2C(=O)[C@H](Cc2ccccc2)NC1=O
EC50 (Melanocyte-stimulating hormone receptor (Mc1r, Mus musculus, UniProt Q01727); reporter gene; agonist): > 100 µM
